Assay results from different studies.
Action: inhibitor
DRD3: D(3) dopamine receptor (DRD3, Homo sapiens, UniProt P35462)
SLC6A3: Sodium-dependent dopamine transporter (SLC6A3, Homo sapiens, UniProt Q01959)
CA12: Carbonic anhydrase 12 (CA12, Homo sapiens, UniProt O43570)
USP51: Ubiquitin carboxyl-terminal hydrolase 51 (USP51, Homo sapiens, UniProt Q70EK9)

Structure (SMILES) | target | read-out | method | cells | concentration | inhibition [%]
O=c1oc2cc(OCC(O)CN3CCN(c4ccc(F)cc4)CC3)ccc2c2c1CCC2 (centres unmarked) | DRD3 | enzyme activity |  |  | 10 µM | 0
c1ccc(CCC2CCN(CCCCn3nnnc3C(c3ccccc3)c3ccccc3)CC2)cc1 | SLC6A3 | transporter uptake |  | HEK293 | 1 µM | 80.3
N#CC1CSc2[nH]c(=O)sc2C1c1cn(-c2ccccc2)nc1-c1ccc(Br)cc1 (centres unmarked) | CA12 | enzyme activity | absorbance |  | 0.1 µM | 40.6
Fc1ccc(C(c2ccc(F)cc2)c2nnnn2CCCN2CCC(CCCc3ccccc3)CC2)cc1 | SLC6A3 | transporter uptake |  | HEK293 | 1 µM | 33.1
O=C1c2cccc(O)c2C(=O)c2c(O)cccc21 | USP51 | enzyme activity |  |  | 5 µM | 14
COc1ccc(S(N)(=O)=O)cc1C(=O)NCCCN1CCN(c2ccccc2OC)CC1 | DRD3 | enzyme activity |  |  | 10 µM | 21.6
Cc1ccc(-c2nn(-c3ccccc3)cc2C2c3sc(=O)[nH]c3SC3C(=O)N(c4ccccc4)C(=O)C32)cc1 (centres unmarked) | CA12 | enzyme activity | absorbance |  | 1 µM | 56.2
COc1cc(C(C)=O)ccc1OCC(O)CN1CCN(c2cc(Cl)ccc2C)CC1 (centres unmarked) | DRD3 | enzyme activity |  |  | 10 µM | 35.9
N[C@@H](CSSC[C@H](N)C(=O)O)C(=O)O | USP51 | enzyme activity |  |  | 5 µM | 24
Fc1ccc(C(c2ccc(F)cc2)c2nnnn2CCCCN2CCC(Cc3ccccc3)CC2)cc1 | SLC6A3 | transporter uptake |  | HEK293 | 1 µM | 92.3
O=C(O)c1cc(O)c(O)c(O)c1 | USP51 | enzyme activity |  |  | 5 µM | 99
CCOC(=O)C1CSc2[nH]c(=O)sc2C1c1cn(-c2ccccc2)nc1-c1ccc(Cl)cc1 (centres unmarked) | CA12 | enzyme activity | absorbance |  | 10 µM | 85.5
Clc1ccc(C(c2ccc(Cl)cc2)c2nnnn2CCCN2CCC(CCCc3ccccc3)CC2)cc1 | SLC6A3 | transporter uptake |  | HEK293 | 1 µM | 19.8
CCOC(=O)C1CSc2[nH]c(=O)sc2C1c1cn(-c2ccccc2)nc1-c1ccc(Br)cc1 (centres unmarked) | CA12 | enzyme activity | absorbance |  | 10 µM | 81
CN1C(=O)/C(=C2/C(=O)Nc3ccccc32)c2ccccc21 | USP51 | enzyme activity |  |  | 5 µM | 48
Clc1ccc(C(c2ccc(Cl)cc2)c2nnnn2CCCCN2CCN(CCCc3ccccc3)CC2)cc1 | SLC6A3 | transporter uptake |  | HEK293 | 1 µM | 72.7
C[Se]CC[C@H](N)C(=O)O | USP51 | enzyme activity |  |  | 5 µM | 34
CCOC(=O)C1CSc2[nH]c(=O)sc2C1c1cn(-c2ccccc2)nc1-c1ccccc1 (centres unmarked) | CA12 | enzyme activity | absorbance |  | 10 nM | 10.6
Clc1ccc(C(c2ccccc2)c2nnnn2CCCCN2CCC(CCc3ccccc3)CC2)cc1 (centres unmarked) | SLC6A3 | transporter uptake |  | HEK293 | 1 µM | 74.6
Cc1[nH]n(-c2ccc([N+](=O)[O-])cc2)c(=O)c1C=NCCN1CCN(C(=O)c2cccc(F)c2)CC1 | DRD3 | enzyme activity |  |  | 10 µM | -24.9
O=C1NC(=S)C(=Cc2cn(-c3ccccc3)nc2-c2ccc(Br)cc2)S1 | CA12 | enzyme activity | absorbance |  | 100 µM | 75
COc1ccccc1N1CCN(CC(O)Cn2cnc3c2c(=O)n(C)c(=O)n3C)CC1 (centres unmarked) | DRD3 | enzyme activity |  |  | 10 µM | -20.3
Nc1ncnc2c1ncn2[C@@H]1O[C@H](CO)[C@@H](O)[C@H]1O | USP51 | enzyme activity |  |  | 5 µM | 24
Cc1ccccc1N1CCN(CC(O)COc2ccc(C(=O)c3ccccc3)cc2)CC1 (centres unmarked) | DRD3 | enzyme activity |  |  | 10 µM | 53.1
O=C(/C=C/C=C/c1ccc2c(c1)OCO2)N1CCCCC1 | USP51 | enzyme activity |  |  | 5 µM | 31
Cc1ccccc1OCC(O)CN1CCN(CC(O)COc2ccccc2C)CC1 (centres unmarked) | DRD3 | enzyme activity |  |  | 10 µM | -12.1
O=c1c(-c2ccc(O)cc2)coc2cc(O)ccc12 | USP51 | enzyme activity |  |  | 5 µM | 10
CCOC(=O)C1CSc2[nH]c(=O)sc2C1c1cn(-c2ccccc2)nc1-c1ccc(C)cc1 (centres unmarked) | CA12 | enzyme activity | absorbance |  | 0.1 µM | 28
O=C1C2CCCN2C(=O)N1CCCCN1CCN(c2cccc(Cl)c2)CC1 (centres unmarked) | DRD3 | enzyme activity |  |  | 10 µM | 63.4
